From PubChem
proCasp3 act = activators of human procaspase-3; P42574; recombinant procaspase-3 D3A, Ac-DEVD-pNA absorbance 405 nm; activation, % at 8.5 µM; actives 0.11% (n = 330,000); AID 463141;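 active means activation above the mean of all tested compounds plus 3 SD, cut at about 21% in these data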;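 further: 0% = DMSO alone and 100% = DMSO wells spiked with extra 5 µM PC-3 D3A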
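Assay system: Procaspase-3 D3A mutant, all three cleavage aspartates alanine. Buffer or medium: Zinc-free HEPES saline buffer with Triton X-100. Times: 1 h compound preincubation, 2 h substrate hydrolysis at 25 °C. Measured by: 405 nm absorbance of p-nitroaniline, reads at 0 and 120 min. Read-out basis: percent activation relative to control range. Replicates: singlicate.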
AHR act = human AHR activation; AHR-responsive luciferase reporter cells, luminescence; activation, % at 5 µM; actives 2.5% (n = 320,000); in the data active means activation above about 47%;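 further: 0% = vehicle wells and 100% = reference agonist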
Target sequence (P35869 whole entry, looked up): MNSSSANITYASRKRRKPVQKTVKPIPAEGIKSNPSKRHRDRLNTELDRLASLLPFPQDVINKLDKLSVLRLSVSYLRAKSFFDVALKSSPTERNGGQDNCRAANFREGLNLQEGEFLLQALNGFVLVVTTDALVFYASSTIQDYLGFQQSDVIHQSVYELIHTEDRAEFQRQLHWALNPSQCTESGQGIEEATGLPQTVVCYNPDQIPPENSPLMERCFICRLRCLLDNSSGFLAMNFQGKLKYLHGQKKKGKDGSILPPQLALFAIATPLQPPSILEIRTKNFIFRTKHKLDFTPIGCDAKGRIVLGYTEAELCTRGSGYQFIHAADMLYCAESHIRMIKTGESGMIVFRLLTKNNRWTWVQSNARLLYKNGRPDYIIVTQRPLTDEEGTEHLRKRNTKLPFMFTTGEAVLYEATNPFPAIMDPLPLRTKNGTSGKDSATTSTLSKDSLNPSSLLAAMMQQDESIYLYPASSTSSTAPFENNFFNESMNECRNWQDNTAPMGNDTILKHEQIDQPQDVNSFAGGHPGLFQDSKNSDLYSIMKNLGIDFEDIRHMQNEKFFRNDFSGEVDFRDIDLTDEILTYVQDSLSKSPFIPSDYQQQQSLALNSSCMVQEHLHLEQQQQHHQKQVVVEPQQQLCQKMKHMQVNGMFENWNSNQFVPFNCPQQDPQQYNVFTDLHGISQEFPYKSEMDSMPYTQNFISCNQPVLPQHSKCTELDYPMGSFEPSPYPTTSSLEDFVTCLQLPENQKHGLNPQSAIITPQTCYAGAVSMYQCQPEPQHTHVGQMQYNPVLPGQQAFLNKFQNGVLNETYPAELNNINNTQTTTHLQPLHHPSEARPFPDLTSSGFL
PolyA inhibitor = inhibitors of polyadenylation in S. cerevisiae | activity score, % at 12 µM | actives 0.02% (n = 300,000) | S. cerevisiae SKY197-pL101 polyadenylation reporter, beta-gal luminescence; efflux-impaired pdr1/pdr3 knockout yeast; score 100 = 6 SD above DMSO | AID 1875;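 active means lowest replicate activity score at least 50, where 100 means six control SD above control mean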;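 further: yeast exposed to compound for 9 h at 30 °C; higher score means more reporter readthrough which indicates perturbed polyadenylation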
procasp7 counter = counter-screen: procaspase-7 (human) activation. P55210. recombinant procaspase-7, Ac-DEVD-pNA absorbance 405 nm; D23A/D198A/D206A triple mutant, cannot self-cleave; scale: DMSO 0, 5 µM enzyme 100. activation, % at 8.5 µM. actives 0.093% (n = 330,000). AID 463210;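 active means percent activation above the screen-wide mean plus 3 SD, cut at about 25% in these data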
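Detection: p-Nitroaniline absorbance at 405 nm, read at 0 and 120 min; system: Uncleavable procaspase-7 mutant enzyme; evaluation: % activation from two-timepoint absorbance difference, scaled to controls; times: 1 h enzyme–compound preincubation and 2 h substrate reaction, both 25 °C; buffer or medium: Zinc-free HEPES pH 7.4 with 300 mM NaCl, 0.01% Triton X-100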
* = called active by the depositor. Most compounds without a hit are left out; they make up all but 2.6% or so of the library.

`CCOC(=O)CN1C=C(c2ccc3ccccc3n2)C(C[N+](=O)[O-])c2ccccc21` (stereo not given) gave proCasp3 act -1, AHR act 67*, PolyA inhibitor 12 and procasp7 counter 1.
Screening O=C(CN1CCN(c2ccccc2F)CC1)NC(=O)NC1CCCCC1 returned proCasp3 act 9, AHR act 0 and procasp7 counter 4.
Screening Cc1ccc2c(C(=O)CSc3ccccc3)c(C)[nH]c2c1 returned proCasp3 act 0, AHR act 58*, PolyA inhibitor -24 and procasp7 counter -6.
`COC(=O)c1[nH]c2ccc(F)cc2c1NC(=O)C1=COCCO1` gave proCasp3 act 9, AHR act 23, PolyA inhibitor 6 and procasp7 counter 1.
For CC(C)(C)c1csc(N/N=C/c2ccc(O)cc2)n1 the results were proCasp3 act -10, AHR act 72*, PolyA inhibitor 22 and procasp7 counter 4.
`O=C(N/N=C/c1cc(Br)ccc1O)Nc1ccccc1` gave proCasp3 act 12, AHR act 51*, PolyA inhibitor 7 and procasp7 counter 7.
COc1cc(/C=C(\C#N)c2nc3ccc(C)cc3[nH]2)c([N+](=O)[O-])cc1OC was read as proCasp3 act -11, AHR act 66*, PolyA inhibitor -14 and procasp7 counter -17.
NS(=O)(=O)c1cccc(NC(=O)Nc2ccccc2)c1 was read as proCasp3 act 7, AHR act 8, PolyA inhibitor -13 and procasp7 counter 5.
For c1ccc2sc(-c3ccncc3)nc2c1 the results were proCasp3 act 9, AHR act 4, PolyA inhibitor -9 and procasp7 counter -3.
For Cc1ncoc1C(=O)Nc1nccs1 the results were proCasp3 act 4, AHR act -2, PolyA inhibitor -5 and procasp7 counter 4.
Screening Cc1sc(NC(=O)c2ccc(=O)n(C)n2)nc1-c1ccccc1 returned proCasp3 act 11, AHR act -1, PolyA inhibitor -20 and procasp7 counter 2.
For O=C(Nc1ccccn1)c1nc(-c2ccccc2)n(-c2ccccc2)n1 the results were proCasp3 act 3, AHR act 56*, PolyA inhibitor 9 and procasp7 counter -13.
For CC(=O)Nc1ccccc1NC(=O)C/C(C)=N/NC(=O)c1cccnc1 the results were proCasp3 act 8, AHR act 18, PolyA inhibitor -7 and procasp7 counter 10.
Screening CCOc1ccc(OCC)c(NC(=O)CN2CCN(CC(=O)NC(C)C)CC2)c1 returned proCasp3 act 3, AHR act 3, PolyA inhibitor -3 and procasp7 counter 6.
Screening COC(=O)/C(=C\c1cc(OC)c(OC)c(OC)c1)c1nc2ccccc2[nH]1 returned proCasp3 act -2, AHR act 2, PolyA inhibitor -5 and procasp7 counter 0.
For CC(=O)Nc1ccc(NC(=O)C(C)OC(=O)CCSc2ccccc2Cl)cc1 (stereo not given) the results were proCasp3 act -2, AHR act -1 and procasp7 counter 14.
`O=C(N/N=C/c1ccccn1)c1cc(-c2ccccc2Cl)n[nH]1` gave proCasp3 act -5, AHR act 9, PolyA inhibitor 5 and procasp7 counter 6.
Screening Cc1ccc(NCC(=O)N/N=C/c2ccc(OC(=O)c3ccco3)cc2)cc1 returned proCasp3 act 11, AHR act 59*, PolyA inhibitor 7 and procasp7 counter 2.
S=C(N/N=C/c1cccc2ccccc12)Nc1cccc(Cl)c1 was read as proCasp3 act -14, AHR act 48*, PolyA inhibitor -24 and procasp7 counter -10.
`Cc1cccc(CNC(=O)CC2C(=O)NCCN2C2CCCC2)c1` (stereo not given) gave proCasp3 act -4, AHR act 3, PolyA inhibitor -5 and procasp7 counter 3.
CC(NC(=O)CCNC(=O)c1ccc(Br)cc1)c1ccc(-n2ccnc2)cc1 (stereo not given) was read as proCasp3 act 2, AHR act 0, PolyA inhibitor 20 and procasp7 counter 11.
`CCn1c(Cc2ccccc2)nnc1SCC(=O)Nc1ccc2c(c1)OCO2` gave proCasp3 act 6, AHR act 12, PolyA inhibitor 1 and procasp7 counter 6.
For CCOc1ccc(Nc2nc(C)cc(C)c2C#N)cc1 the results were proCasp3 act 3, AHR act 80*, PolyA inhibitor -7 and procasp7 counter -3.
For NC(=O)CCCn1c(C(=O)c2ccc(Cl)cc2)c2ccc([N+](=O)[O-])cc2[n+]1[O-] the results were proCasp3 act 4, AHR act 34, PolyA inhibitor 23 and procasp7 counter -12.
`CN(CC(=O)Nc1ccccc1Br)C(=O)CN1CCN(Cc2ccc(Cl)cc2)CC1` gave proCasp3 act 9, AHR act 0 and procasp7 counter 6.
For CN(C)Cc1c(C(=O)Nc2ccccc2)[nH]c2ccccc12 the results were proCasp3 act -2, AHR act 72*, PolyA inhibitor 7 and procasp7 counter 7.
`Cc1cccc(C(=O)O/N=C(\N)c2ccc(Cl)cc2)c1` gave proCasp3 act 17, AHR act 55*, PolyA inhibitor -4 and procasp7 counter 16.
For Cc1ccc(/C=N/NC(=O)NC23CC4CC(CC(C4)C2)C3)o1 the results were proCasp3 act -7, AHR act 18, PolyA inhibitor -8 and procasp7 counter 0.
Screening COc1cc(/C=N\Nc2nc3ccccc3[nH]2)cc(OC)c1OC returned proCasp3 act 8, AHR act 50*, PolyA inhibitor 10 and procasp7 counter -14.
Screening O=C(Nc1c(Cl)cc(Cl)cc1-c1nc2ccccc2s1)c1ccc(Br)o1 returned proCasp3 act 9, AHR act 61*, PolyA inhibitor -16 and procasp7 counter 4.
For CCOC(=O)CSc1ccc2ccccc2n1 the results were proCasp3 act 6, AHR act -2, PolyA inhibitor -13 and procasp7 counter 5.
`Oc1csc(Cc2nc(-c3ccc(Br)cc3)cs2)n1` gave proCasp3 act -10, AHR act 78*, PolyA inhibitor -11 and procasp7 counter -12.
`CSc1ccc(C2c3[nH]c4ccccc4c3CCN2C(=O)c2cc(C)n(C)n2)cc1` (stereo not given) gave proCasp3 act 2, AHR act 49*, PolyA inhibitor -5 and procasp7 counter 0.
CCCC(=O)Nc1cc(-c2nc3ncccc3o2)ccc1Cl was read as proCasp3 act -3, AHR act 75*, PolyA inhibitor 19 and procasp7 counter -2.
CC1=Nc2ccccc2/C1=C\c1sc(Nc2ccc(C)cc2)nc1O was read as proCasp3 act 10, AHR act 79*, PolyA inhibitor -6 and procasp7 counter -7.
For CCNCCNC(=O)c1c(O)c2cccc3c2n(c1=O)CCC3 the results were proCasp3 act 3, AHR act 60*, PolyA inhibitor 3 and procasp7 counter 5.
